# Reference: ChEMBL document CHEMBL1681705, “Optimisation of ITK inhibitors through successive iterative design cycles” (Bioorg Med Chem Lett, 2011)
# Assays:
# [1] = biological target: Tyrosine-protein kinase Lyn (Homo sapiens) (UniProt P07948); test: Inhibition of Lyn at 1 uM
# Procedure, shortened: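 Single-point screen within a 108-kinase selectivity panel. Each kinase was tested with inhibitor at 0.1 and 1.0 micromolar, and activity was recorded as percent inhibition.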
# [2] = biological target: Serine/threonine-protein kinase SIK1 (Homo sapiens) (UniProt P57059); test: Inhibition of SIK at 1 uM
# [3] = Inhibition of JNK2a2 at 0.1 uM; details: values are per cent of control
# [4] = biological target: T1, Cytoplasmic tyrosine-protein kinase BMX (Homo sapiens) (UniProt P51813); test: Inhibition of Bmx at 1 uM; values are per cent of control
# T1 sequence (whole entry): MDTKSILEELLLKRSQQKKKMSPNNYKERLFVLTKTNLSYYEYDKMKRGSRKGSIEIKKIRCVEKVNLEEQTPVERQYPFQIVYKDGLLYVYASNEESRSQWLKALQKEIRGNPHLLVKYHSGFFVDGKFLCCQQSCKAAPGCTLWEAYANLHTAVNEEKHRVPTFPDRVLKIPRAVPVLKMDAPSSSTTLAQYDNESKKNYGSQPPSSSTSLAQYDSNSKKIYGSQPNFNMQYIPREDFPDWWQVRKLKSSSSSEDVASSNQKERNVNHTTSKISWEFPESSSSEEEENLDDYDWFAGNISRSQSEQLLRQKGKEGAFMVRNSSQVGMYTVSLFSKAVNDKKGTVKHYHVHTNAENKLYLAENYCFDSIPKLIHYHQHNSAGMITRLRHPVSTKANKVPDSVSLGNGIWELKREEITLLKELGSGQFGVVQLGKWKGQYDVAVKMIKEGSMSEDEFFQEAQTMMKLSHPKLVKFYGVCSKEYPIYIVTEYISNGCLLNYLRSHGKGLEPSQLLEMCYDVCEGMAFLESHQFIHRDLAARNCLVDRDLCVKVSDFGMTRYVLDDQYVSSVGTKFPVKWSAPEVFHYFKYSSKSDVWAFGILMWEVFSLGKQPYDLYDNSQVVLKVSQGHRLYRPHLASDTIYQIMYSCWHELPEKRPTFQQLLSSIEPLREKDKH
# [5] = biological target: Tyrosine-protein kinase Fes/Fps (Homo sapiens) (UniProt P07332); test: Inhibition of Fes at 1 uM; values are per cent of control
# [6] = biological target: Tyrosine-protein kinase Yes (Homo sapiens) (UniProt P07947); test: Inhibition of Yes at 1 uM; values are per cent of control
# [7] = biological target: T2, Serine/threonine-protein kinase Sgk1 (Homo sapiens) (UniProt O00141); test: Inhibition of SGK at 0.1 uM; values are per cent of control
# T2 sequence (whole entry): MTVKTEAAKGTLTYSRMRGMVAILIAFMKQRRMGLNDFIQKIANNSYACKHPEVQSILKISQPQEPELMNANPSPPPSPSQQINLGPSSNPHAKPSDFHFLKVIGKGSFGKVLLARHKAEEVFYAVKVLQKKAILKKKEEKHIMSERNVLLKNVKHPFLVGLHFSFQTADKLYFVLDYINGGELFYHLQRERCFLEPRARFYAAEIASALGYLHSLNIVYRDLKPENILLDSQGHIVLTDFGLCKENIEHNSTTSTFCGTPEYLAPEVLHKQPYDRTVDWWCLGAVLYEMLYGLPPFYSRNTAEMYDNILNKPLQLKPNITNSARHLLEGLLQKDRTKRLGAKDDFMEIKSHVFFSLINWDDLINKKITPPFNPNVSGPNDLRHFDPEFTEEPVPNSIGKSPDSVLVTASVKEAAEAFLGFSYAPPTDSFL
# [8] = biological target: Fibroblast growth factor receptor 2 (Homo sapiens) (UniProt P21802); test: Inhibition of FGFR2 at 1 uM; values are per cent of control
# [9] = biological target: Receptor-interacting serine/threonine-protein kinase 2 (Homo sapiens) (UniProt O43353); test: Inhibition of RIPK2 at 1 uM; values are per cent of control
# [10] = biological target: Dual specificity mitogen-activated protein kinase kinase 1 (Homo sapiens) (UniProt Q02750); test: Inhibition of MEK1 at 0.1 uM; values are per cent of control
# [11] = biological target: T3, Ephrin type-A receptor 8 (Homo sapiens) (UniProt P29322); test: Inhibition of EphA8 at 0.1 uM; values are per cent of control
# T3 sequence (whole entry): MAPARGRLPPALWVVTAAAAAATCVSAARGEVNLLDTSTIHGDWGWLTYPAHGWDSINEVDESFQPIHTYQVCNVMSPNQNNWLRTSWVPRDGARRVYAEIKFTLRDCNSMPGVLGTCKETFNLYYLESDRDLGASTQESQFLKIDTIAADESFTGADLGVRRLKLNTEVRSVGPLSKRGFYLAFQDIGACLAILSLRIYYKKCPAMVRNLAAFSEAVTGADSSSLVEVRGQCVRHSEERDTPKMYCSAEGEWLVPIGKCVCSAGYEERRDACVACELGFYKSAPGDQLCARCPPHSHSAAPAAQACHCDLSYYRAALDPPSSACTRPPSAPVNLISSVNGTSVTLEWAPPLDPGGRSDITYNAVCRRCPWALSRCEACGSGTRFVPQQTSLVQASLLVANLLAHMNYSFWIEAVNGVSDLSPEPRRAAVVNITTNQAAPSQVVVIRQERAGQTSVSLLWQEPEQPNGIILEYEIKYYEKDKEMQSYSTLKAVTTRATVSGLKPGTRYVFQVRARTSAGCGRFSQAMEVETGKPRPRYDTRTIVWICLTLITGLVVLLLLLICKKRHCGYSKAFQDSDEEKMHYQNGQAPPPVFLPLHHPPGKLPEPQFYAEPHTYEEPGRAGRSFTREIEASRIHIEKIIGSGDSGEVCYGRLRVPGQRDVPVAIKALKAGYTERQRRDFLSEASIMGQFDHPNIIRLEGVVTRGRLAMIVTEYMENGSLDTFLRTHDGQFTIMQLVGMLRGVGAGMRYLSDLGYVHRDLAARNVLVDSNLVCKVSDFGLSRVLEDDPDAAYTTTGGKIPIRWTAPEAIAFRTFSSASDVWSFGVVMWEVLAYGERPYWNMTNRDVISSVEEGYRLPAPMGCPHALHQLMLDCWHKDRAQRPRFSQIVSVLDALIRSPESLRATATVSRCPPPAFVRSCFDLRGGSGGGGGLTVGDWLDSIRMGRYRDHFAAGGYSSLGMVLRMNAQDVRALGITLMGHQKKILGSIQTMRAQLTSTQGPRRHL
# [12] = biological target: Cyclin-dependent kinase 5/CDK5 activator 1 (Homo sapiens) (UniProt Q00535+Q15078); test: Inhibition of CDK5/p35 at 1 uM; values are per cent of control
# Cyclin-dependent kinase 5/CDK5 activator 1 (Homo sapiens), sequence (Q00535 whole entry): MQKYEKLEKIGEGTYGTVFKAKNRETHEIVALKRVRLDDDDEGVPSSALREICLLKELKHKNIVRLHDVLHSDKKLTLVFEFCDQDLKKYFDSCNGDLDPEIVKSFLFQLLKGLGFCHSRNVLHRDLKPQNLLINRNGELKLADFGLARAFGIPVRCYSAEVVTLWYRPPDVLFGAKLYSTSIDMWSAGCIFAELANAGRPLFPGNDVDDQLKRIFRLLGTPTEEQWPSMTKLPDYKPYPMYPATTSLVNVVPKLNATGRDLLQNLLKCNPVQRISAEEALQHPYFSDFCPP
# Cyclin-dependent kinase 5/CDK5 activator 1 (Homo sapiens), sequence (Q15078 99-307 partner limits assumed): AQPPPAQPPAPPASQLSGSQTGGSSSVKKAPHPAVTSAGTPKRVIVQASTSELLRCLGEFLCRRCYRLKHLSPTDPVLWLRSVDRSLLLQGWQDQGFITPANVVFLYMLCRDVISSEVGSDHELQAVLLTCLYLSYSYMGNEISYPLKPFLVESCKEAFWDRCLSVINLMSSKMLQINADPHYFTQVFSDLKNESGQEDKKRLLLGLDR
# Fibroblast growth factor receptor 2 (Homo sapiens), sequence (P21802 22-821 limits assumed): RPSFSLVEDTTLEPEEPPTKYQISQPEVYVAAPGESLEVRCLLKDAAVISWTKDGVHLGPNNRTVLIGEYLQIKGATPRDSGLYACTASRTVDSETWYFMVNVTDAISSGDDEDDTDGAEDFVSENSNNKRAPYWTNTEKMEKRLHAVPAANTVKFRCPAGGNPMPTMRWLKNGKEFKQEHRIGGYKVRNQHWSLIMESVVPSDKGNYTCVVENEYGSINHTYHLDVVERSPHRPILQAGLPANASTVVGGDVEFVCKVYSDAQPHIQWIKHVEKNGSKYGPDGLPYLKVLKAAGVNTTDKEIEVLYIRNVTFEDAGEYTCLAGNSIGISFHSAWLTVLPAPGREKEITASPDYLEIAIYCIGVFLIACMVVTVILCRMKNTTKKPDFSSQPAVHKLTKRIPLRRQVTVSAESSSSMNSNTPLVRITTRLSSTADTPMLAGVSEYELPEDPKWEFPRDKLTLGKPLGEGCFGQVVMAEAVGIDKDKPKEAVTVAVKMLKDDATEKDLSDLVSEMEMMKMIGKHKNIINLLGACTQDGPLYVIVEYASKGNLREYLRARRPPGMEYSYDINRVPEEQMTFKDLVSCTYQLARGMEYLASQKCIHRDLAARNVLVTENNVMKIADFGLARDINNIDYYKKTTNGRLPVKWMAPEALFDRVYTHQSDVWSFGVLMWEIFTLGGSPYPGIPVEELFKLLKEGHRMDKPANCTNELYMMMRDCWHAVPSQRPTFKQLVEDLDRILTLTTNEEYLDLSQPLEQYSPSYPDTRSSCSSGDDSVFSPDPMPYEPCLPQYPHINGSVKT
# Tyrosine-protein kinase Yes (Homo sapiens), sequence (P07947 2-543 limits assumed): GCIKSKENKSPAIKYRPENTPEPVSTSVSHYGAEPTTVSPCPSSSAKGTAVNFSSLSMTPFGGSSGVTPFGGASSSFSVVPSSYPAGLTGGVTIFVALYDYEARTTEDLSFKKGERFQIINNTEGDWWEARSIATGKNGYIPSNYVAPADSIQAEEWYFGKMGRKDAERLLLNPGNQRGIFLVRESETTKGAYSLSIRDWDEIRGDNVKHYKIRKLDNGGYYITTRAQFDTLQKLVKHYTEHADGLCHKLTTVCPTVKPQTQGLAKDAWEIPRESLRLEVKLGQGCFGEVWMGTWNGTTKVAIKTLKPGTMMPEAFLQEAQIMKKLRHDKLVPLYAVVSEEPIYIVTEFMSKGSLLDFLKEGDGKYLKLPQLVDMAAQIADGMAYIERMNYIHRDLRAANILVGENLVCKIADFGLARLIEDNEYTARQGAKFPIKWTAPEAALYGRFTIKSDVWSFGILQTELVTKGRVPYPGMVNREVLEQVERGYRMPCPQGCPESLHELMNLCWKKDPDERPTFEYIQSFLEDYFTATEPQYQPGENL
# Dual specificity mitogen-activated protein kinase kinase 1 (Homo sapiens), sequence (Q02750 whole entry): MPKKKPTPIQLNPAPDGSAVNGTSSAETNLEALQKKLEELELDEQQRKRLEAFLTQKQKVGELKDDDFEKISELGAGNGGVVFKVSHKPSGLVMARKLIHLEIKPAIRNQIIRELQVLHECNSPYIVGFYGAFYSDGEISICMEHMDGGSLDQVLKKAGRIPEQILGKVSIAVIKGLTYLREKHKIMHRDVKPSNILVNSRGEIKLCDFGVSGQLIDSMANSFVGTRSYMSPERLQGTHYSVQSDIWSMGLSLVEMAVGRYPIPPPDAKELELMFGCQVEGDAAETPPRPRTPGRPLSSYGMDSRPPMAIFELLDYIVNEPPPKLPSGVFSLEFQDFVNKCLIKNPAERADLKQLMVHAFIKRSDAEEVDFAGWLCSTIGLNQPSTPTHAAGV
# Tyrosine-protein kinase Lyn (Homo sapiens), sequence (P07948 2-512 limits assumed): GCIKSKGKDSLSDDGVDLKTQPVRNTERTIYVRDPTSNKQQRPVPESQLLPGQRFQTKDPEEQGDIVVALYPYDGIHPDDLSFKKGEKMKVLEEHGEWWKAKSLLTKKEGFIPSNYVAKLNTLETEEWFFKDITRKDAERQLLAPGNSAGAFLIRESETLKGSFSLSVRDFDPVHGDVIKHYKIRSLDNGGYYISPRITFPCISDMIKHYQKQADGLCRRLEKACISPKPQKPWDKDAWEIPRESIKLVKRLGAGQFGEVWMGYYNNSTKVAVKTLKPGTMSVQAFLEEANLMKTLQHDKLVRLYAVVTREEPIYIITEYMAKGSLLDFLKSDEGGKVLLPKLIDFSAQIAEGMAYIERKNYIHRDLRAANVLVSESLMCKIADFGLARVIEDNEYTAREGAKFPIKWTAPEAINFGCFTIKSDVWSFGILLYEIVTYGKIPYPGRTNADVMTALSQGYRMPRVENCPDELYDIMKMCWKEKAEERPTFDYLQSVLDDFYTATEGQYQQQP
# Serine/threonine-protein kinase SIK1 (Homo sapiens), sequence (P57059 whole entry): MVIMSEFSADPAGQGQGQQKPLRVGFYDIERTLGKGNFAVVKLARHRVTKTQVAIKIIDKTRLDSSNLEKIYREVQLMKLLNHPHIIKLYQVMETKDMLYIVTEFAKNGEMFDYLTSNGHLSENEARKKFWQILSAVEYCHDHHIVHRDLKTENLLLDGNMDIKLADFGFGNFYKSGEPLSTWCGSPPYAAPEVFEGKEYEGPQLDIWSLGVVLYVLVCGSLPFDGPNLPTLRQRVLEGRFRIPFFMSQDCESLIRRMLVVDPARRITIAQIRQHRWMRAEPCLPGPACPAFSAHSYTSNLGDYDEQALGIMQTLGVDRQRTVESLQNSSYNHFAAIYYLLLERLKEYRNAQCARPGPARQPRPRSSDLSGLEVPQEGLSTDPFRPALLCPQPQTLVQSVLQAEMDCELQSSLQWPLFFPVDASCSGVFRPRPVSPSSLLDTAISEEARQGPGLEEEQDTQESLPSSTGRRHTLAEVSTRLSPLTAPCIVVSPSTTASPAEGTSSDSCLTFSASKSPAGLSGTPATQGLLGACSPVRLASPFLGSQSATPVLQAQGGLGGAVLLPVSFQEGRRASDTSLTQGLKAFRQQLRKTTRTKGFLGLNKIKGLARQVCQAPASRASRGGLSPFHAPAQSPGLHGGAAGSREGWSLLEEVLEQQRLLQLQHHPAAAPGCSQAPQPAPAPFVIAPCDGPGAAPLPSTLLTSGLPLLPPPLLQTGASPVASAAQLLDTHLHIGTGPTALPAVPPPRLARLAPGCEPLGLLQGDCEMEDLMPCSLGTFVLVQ
# Receptor-interacting serine/threonine-protein kinase 2 (Homo sapiens), sequence (O43353 whole entry): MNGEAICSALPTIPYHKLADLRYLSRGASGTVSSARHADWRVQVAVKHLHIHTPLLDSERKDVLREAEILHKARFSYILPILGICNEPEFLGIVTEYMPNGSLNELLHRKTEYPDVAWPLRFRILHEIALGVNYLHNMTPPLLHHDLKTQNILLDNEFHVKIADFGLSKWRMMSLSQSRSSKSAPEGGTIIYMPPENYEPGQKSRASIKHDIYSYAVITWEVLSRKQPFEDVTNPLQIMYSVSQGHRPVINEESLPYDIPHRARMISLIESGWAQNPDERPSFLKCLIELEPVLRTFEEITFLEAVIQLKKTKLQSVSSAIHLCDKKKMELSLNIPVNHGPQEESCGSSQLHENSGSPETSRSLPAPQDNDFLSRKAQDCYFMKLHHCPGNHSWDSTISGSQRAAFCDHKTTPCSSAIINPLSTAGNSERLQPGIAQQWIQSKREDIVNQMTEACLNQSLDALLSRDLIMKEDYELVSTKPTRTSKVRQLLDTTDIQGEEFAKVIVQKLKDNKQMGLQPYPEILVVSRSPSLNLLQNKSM
# Tyrosine-protein kinase Fes/Fps (Homo sapiens), sequence (P07332 whole entry): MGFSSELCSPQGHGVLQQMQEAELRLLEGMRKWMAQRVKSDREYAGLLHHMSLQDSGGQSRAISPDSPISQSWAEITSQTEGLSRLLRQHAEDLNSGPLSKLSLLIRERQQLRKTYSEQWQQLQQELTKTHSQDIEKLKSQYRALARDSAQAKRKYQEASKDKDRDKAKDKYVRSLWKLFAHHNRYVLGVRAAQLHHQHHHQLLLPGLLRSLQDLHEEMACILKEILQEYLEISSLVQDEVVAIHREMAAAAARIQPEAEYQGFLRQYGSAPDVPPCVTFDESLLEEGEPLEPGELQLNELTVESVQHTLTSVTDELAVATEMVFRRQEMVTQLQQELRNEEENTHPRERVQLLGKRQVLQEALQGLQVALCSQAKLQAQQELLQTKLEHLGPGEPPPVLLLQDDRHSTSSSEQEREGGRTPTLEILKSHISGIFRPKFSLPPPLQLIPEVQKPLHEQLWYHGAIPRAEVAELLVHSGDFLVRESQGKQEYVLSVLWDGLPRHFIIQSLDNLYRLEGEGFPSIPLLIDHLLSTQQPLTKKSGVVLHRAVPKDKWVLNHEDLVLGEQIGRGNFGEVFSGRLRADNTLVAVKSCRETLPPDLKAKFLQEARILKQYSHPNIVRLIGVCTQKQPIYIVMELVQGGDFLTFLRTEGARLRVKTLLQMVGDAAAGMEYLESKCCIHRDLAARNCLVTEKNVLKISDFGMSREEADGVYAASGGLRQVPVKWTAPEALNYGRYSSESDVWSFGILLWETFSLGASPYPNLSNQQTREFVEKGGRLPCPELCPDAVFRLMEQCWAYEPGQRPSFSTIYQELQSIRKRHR
inhibition [1] [%],inhibition [2] [%],residual activity [3] [%],residual activity [4] [%],residual activity [5] [%],residual activity [6] [%],residual activity [7] [%],residual activity [8] [%],residual activity [9] [%],residual activity [10] [%],residual activity [11] [%],residual activity [12] [%],SMILES
1,9,103,-7,0,0,63,1,53,51,97,2,Cc1ccc2cc(-c3n[nH]c4ccc(NC5CCNC5)cc34)[nH]c2c1 (centres undefined)
0,14,93,8,1,-3,121,4,78,96,92,0,Cc1ccc2cc(-c3n[nH]c4ccc(NC5CCN(Cc6ccccc6)CC5)cc34)[nH]c2c1
